The values below come from ChEMBL document CHEMBL1268843, “Synthesis, NMR characterization and divergent biological actions of 2'-hydroxy-ceramide/dihydroceramide stereoisomers in MCF7 cells” (Bioorg Med Chem, 2010).

The subject of series [1] is MCF7. As to the kind of experiment: Metabolic stability in human MCF7 cells assessed as endogenous 2-OH-ceramide levels at 2.5 to 20 uM after 24 hrs by LC-MS/MS analysis. In kind it is ADME, cell-based. Conditions: mcf7, 24 h. An outline of the steps:
(§1)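 MCF7 cells grown in parallel with proliferation sets, treated with compound in ethanol (<0.1%) for 24 h (or time course at 10 μM); Bligh & Dyer lipid extracts analysed by LC-MS/MS on triple quadrupole in positive-ion MRM; quantified against spiked-matrix calibration curves with internal standard, linear regression; levels normalized to phospholipid (pmol/nmol Pi), compared with control cells.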

The test system of series [2] is MCF7. The experiment in a line: Metabolic stability in human MCF7 cells assessed as cellular sphingosine levels at up to 25 uM after 24 hrs by LC-MS/MS analysis. The class given is ADME, cell-based. The settings on record: mcf7, 24 h. An outline of the steps:
as §1

For series [3], the system named is MCF7. As to the kind of experiment: Metabolic stability in human MCF7 cells assessed as endogenous sphingosine levels at 10 uM after 24 hrs by LC-MS/MS analysis. Conditions: mcf7, 24 h. In kind it is ADME, cell-based. In a few lines:
as §1

For series [4], the system named is MCF7. As to the kind of experiment: Metabolic stability in human MCF7 cells assessed as ceramide species levels at up to 5 uM after 24 hrs by LC-MS/MS analysis. In kind it is ADME, cell-based. Conditions: mcf7, 24 h. In a few lines: as §1
The test system of series [5] is MCF7. The experiment in a line: Metabolic stability in human MCF7 cells assessed as C16-ceramide levels at 10 uM after 24 hrs by LC-MS/MS analysis relative to control. The class given is ADME, cell-based. The settings on record: mcf7, 24 h. In a few lines: as §1
In series [6] the test system is MCF7. As to the kind of experiment: Metabolic stability in human MCF7 cells assessed as C18-ceramide levels at 10 uM after 24 hrs by LC-MS/MS analysis relative to control. The class given is ADME, cell-based. The settings on record: mcf7, 24 h. An outline of the steps:
as §1

Series [7] relates to MCF7. The experiment in a line: Metabolic stability in human MCF7 cells assessed as cellular ceramide levels at up to 25 uM after 24 hrs by LC-MS/MS analysis. The class given is ADME, cell-based. Conditions: mcf7, 24 h. An outline of the steps: as §1
For series [8], the system named is MCF7. The experiment in a line: Metabolic stability in human MCF7 cells assessed as cellular ceramide levels at 10 uM after up to 30 hrs by LC-MS/MS analysis. The class given is ADME, cell-based. Conditions: mcf7, 30 h. An outline of the steps: as §1
Series [9] relates to MCF7. As to the kind of experiment: Metabolic stability in human MCF7 cells assessed as C14-ceramide levels at 10 uM after 24 hrs by LC-MS/MS analysis relative to control. Conditions: mcf7, 24 h. In kind it is ADME, cell-based. In a few lines: as §1
The test system of series [10] is MCF7. As to the kind of experiment: Metabolic stability in human MCF7 cells assessed as cellular dihydroceramide levels at up to 5 uM after 24 hrs by LC-MS/MS analysis. In kind it is ADME, cell-based. The settings on record: mcf7, 24 h. In a few lines:
as §1

Series [11] concerns MCF7. The experiment in a line: Metabolic stability in human MCF7 cells assessed as cellular C16-dihydroceramide levels after 24 hrs by LC-MS/MS analysis. The class given is ADME, cell-based. Conditions: mcf7, 24 h. In a few lines: as §1
The subject of series [12] is MCF7. As to the kind of experiment: Metabolic stability in human MCF7 cells assessed as cellular dihydrsphingosine levels at 40 uM after 24 hrs by LC-MS/MS analysis relative to control. The settings on record: mcf7, 24 h. The class given is ADME, cell-based. An outline of the steps: as §1
The subject of series [13] is MCF7. The experiment in a line: Metabolic stability in human MCF7 cells assessed as cellular dihydroceramide levels at up to 10 uM after 24 hrs by LC-MS/MS analysis. The class given is ADME, cell-based. The settings on record: mcf7, 24 h. An outline of the steps:
as §1

Series [14] deals with MCF7. As to the kind of experiment: Antiproliferative activity against human MCF7 cells after 24 hrs by trypan blue exclusion assay. The class given is functional, cell-based. The settings on record: MCF7, 24 h.
The subject of series [15] is MCF7. The experiment in a line: Metabolic stability in human MCF7 cells assessed as C24:1-ceramide levels at 20 uM after 24 hrs by LC-MS/MS analysis relative to control. In kind it is ADME, cell-based. The settings on record: mcf7, 24 h. In a few lines:
as §1

For series [16], the system named is MCF7. The experiment in a line: Metabolic stability in human MCF7 cells assessed as C24-ceramide levels at 20 uM after 24 hrs by LC-MS/MS analysis relative to control. The settings on record: mcf7, 24 h. The class given is ADME, cell-based. An outline of the steps:
as §1

Series [17] relates to MCF7. As to the kind of experiment: Metabolic stability in human MCF7 cells assessed as C18-ceramide levels at 20 uM after 24 hrs by LC-MS/MS analysis relative to control. In kind it is ADME, cell-based. Conditions: mcf7, 24 h. In a few lines:
as §1

Series [18] concerns MCF7. The experiment in a line: Metabolic stability in human MCF7 cells assessed as C14-ceramide levels at 20 uM after 24 hrs by LC-MS/MS analysis relative to control. The class given is ADME, cell-based. Conditions: mcf7, 24 h. In a few lines: as §1
Series [19] deals with MCF7. The experiment in a line: Metabolic stability in human MCF7 cells assessed as C16-ceramide levels at 20 uM after 24 hrs by LC-MS/MS analysis relative to control. The class given is ADME, cell-based. The settings on record: mcf7, 24 h. In a few lines: as §1
In series [20] the test system is MCF7. The experiment in a line: Metabolic stability in human MCF7 cells assessed as cellular dihydroceramide levels at 40 uM after 24 hrs by LC-MS/MS analysis. In kind it is ADME, cell-based. Conditions: mcf7, 24 h. An outline of the steps:
as §1

Series [21] concerns MCF7. The experiment in a line: Antiproliferative activity against human MCF7 cells assessed as inhibition of cell growth at 10 uM after 24 hrs by trypan blue exclusion assay. The class given is functional, cell-based.

Usually IC50 stands for the concentration needed to halve the response being measured. A low value points to higher potency.

`CCCCCCCCCCCCC/C=C/[C@@H](O)[C@H](CO)NC(=O)[C@H](O)CCCC`: the Stability result in the series on MCF7 [1], with MCF7 [2], in the series with MCF7 [3], in the series on MCF7 [4], in the series with MCF7 [7] and in the series on MCF7 [8] was “Stable” each time. For the same molecule, the “fold change (FC)” value in the series on MCF7 [5] is 1.7; in the series on MCF7 [6] it was 5; in the series with MCF7 [9], 3.
Regarding `CCCCCCCCCCCCCCC[C@@H](O)[C@H](CO)NC(=O)[C@H](O)CCCC`, the Stability entry with MCF7 [10], with MCF7 [11], with MCF7 [12] and with MCF7 [13] was “Stable” throughout. The same molecule gave an IC50 with MCF7 [14] of 8 µM.
Consider `CCCCCCCCCCCCC/C=C/[C@@H](O)[C@H](CO)NC(=O)CCCCC`, for which the “fold change (FC)” value was found to be 5 in the series on MCF7 [15]; 0.2 in the series on MCF7 [16]; 80 in the series on MCF7 [17]; 40 in the series with MCF7 [18]; 20 in the series with MCF7 [19]. Further, the IC50 in the series with MCF7 [14] came to 12 µM.
Regarding `CCCCCCCCCCCCC/C=C/[C@@H](O)[C@H](CO)NC(=O)[C@@H](O)CCCC`, the Stability result with MCF7 [1], with MCF7 [2], in the series with MCF7 [7] and with MCF7 [8] was “Stable” in each case. Moreover, the “fold change (FC)” value in the series on MCF7 [15] was determined as 4; with MCF7 [16], 2; in the series with MCF7 [17], 30; with MCF7 [18], 20; with MCF7 [19], 7.
In the case of `CCCCCCCCCCCCCCC[C@@H](O)[C@H](CO)NC(=O)[C@@H](O)CCCC`, the entries for the “fold change (FC)” value with MCF7 [11], in the series on MCF7 [12] and in the series with MCF7 [20] were 25, 16 and 19, respectively. Also, the results for the Stability result in the series with MCF7 [12] and in the series with MCF7 [13] were “Unstable” and “Stable”, respectively. The molecule also yielded a concentration for half-maximal inhibition (IC50) in the series on MCF7 [14] of 12 µM.
`CCCCCCCCCCCCCCC[C@@H](O)[C@H](CO)NC(=O)CCCCC`: the “fold change (FC)” value stood at 13 in the series with MCF7 [11], 5 in the series with MCF7 [12] and 7 in the series with MCF7 [20]. Besides, the Stability result with MCF7 [13] and in the series with MCF7 [21] was “Stable” throughout. In the series with MCF7 [14], this molecule showed an IC50 of 38 µM.
